In ChEMBL document CHEMBL2440012, “Design, synthesis and anticonvulsant properties of new N-Mannich bases derived from 3-phenylpyrrolidine-2,5-diones” (Bioorg Med Chem, 2013):
The source made the active and inactive calls. No cut-off for these calls is given here.

Experiments:
Cytochrome P450 3A4 [1] = target: T1, Cytochrome P450 3A4 (Homo sapiens, UniProt P08684); test: Inhibition of CYP3A4 (unknown origin) using 50 uM testosterone as substrate assessed as formation of 6-beta-OH-testosterone relative to control; assay type: ADME
Cytochrome P450 3A4 [2] = target: T1, Cytochrome P450 3A4; test: Inhibition of CYP3A4 (unknown origin) using 200 uM testosterone as substrate assessed as formation of 6-beta-OH-testosterone relative to control; assay type: ADME
Rattus norvegicus [3] = test: Anticonvulsant activity in ip dosed albino rat assessed as protection against pilocarpine-induced status epilepticus measured 0.5 hrs post first stage 3 seizure; assay type: functional
Method in brief: (§1)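 Male Sprague-Dawley rats (150–180 g) dosed ip, followed by challenge dose of pilocarpine; compound given relative to first stage III seizure (time zero or 0.5 h); outcome scored as protection or no protection, plus body-weight change 24 h after first stage III seizure.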

Rattus norvegicus [4] = test: Anticonvulsant activity in albino rat assessed as protection against pilocarpine-induced status epilepticus at 400 mg/kg, ip measured 0.5 hrs post first stage 3 seizure; assay type: functional, organism-based; design: dose 400 mg/kg; method in brief: as §1
[5] = Neurotoxicity in ip dosed albino CF1 mouse by rotorod test; assay type: toxicity, organism-based; conditions: in vivo
Mus musculus [6] = test: Protection index, ratio of TD50 for neurotoxicity in ip dosed albino CF1 mouse by rotorod test to ED50 for anticonvulsant activity in ip dosed albino CF1 mouse by 6 Hz psychomotor seizure test; assay type: functional
Mus musculus [7] = test: Neurotoxicity in ip dosed albino CF1 mouse assessed as time to peak effect by rotorod test; assay type: toxicity, organism-based; conditions: in vivo
Mus musculus [8] = test: Anticonvulsant activity against 6 Hz psychomotor seizure in ip dosed albino CF1 mouse by minimal clonic seizure test; assay type: functional
Mus musculus [9] = test: Anticonvulsant activity against 6 Hz psychomotor seizure in ip dosed albino CF1 mouse assessed as time to peak effect by minimal clonic seizure test; assay type: functional
Mus musculus [10] = test: Anticonvulsant activity in albino CF1 mouse assessed as assessed as protection against 6 Hz psychomotor seizure at 100 mg/kg, ip after 4 hrs by minimal clonic seizure test; assay type: functional; conditions: route intraperitoneal
Method in brief: (§2)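 Male CF-1 mice, groups of four, dosed ip in 0.5% methylcellulose/water suspension, then challenged by 6-Hz corneal stimulation at 32 mA (0.2 ms pulses, 3 s, constant current) at 0.25, 0.5, 1, 2 or 4 h; count of mice out of four protected from stunned posture/clonic seizure.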

Mus musculus [11] = test: Anticonvulsant activity in albino CF1 mouse assessed as assessed as protection against 6 Hz psychomotor seizure at 100 mg/kg, ip after 2 hrs by minimal clonic seizure test; assay type: functional; conditions: route intraperitoneal; method in brief: as §2
Mus musculus [12] = test: Anticonvulsant activity in albino CF1 mouse assessed as assessed as protection against 6 Hz psychomotor seizure at 100 mg/kg, ip after 1 hr by minimal clonic seizure test; assay type: functional; conditions: route intraperitoneal; method in brief: as §2
Mus musculus [13] = test: Anticonvulsant activity in albino CF1 mouse assessed as assessed as protection against 6 Hz psychomotor seizure at 100 mg/kg, ip after 0.25 hr by minimal clonic seizure test; assay type: functional; conditions: route intraperitoneal; method in brief: as §2
Rattus norvegicus [14] = test: Anticonvulsant activity in albino Sprague-Dawley rat assessed as protection against maximal electroshock-induced seizures at 30 mg/kg, po measured after 4 hrs; assay type: functional
Method in brief: (§3)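 Male Sprague-Dawley rats, four per group, dosed p.o. at 30 mg/kg in 0.5% methylcellulose/water suspension; MES test at 0.25, 0.5, 1, 2 and 4 h, motor impairment examined in parallel; number of rats out of four protected.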

Rattus norvegicus [15] = test: Anticonvulsant activity in albino Sprague-Dawley rat assessed as protection against maximal electroshock-induced seizures at 30 mg/kg, po measured after 2 hrs; assay type: functional; method in brief: as §3
Rattus norvegicus [16] = test: Anticonvulsant activity in albino Sprague-Dawley rat assessed as protection against maximal electroshock-induced seizures at 30 mg/kg, po measured after 1 hr; assay type: functional; method in brief: as §3
Rattus norvegicus [17] = test: Anticonvulsant activity in albino Sprague-Dawley rat assessed as protection against maximal electroshock-induced seizures at 30 mg/kg, po measured after 0.5 hr; assay type: functional; method in brief: as §3
Rattus norvegicus [18] = test: Anticonvulsant activity in albino Sprague-Dawley rat assessed as protection against maximal electroshock-induced seizures at 30 mg/kg, po measured after 0.25 hr; assay type: functional; method in brief: as §3
Mus musculus [19] = test: Neurotoxicity in albino CF1 mouse assessed as minimum motor impairment at 300 mg/kg, ip measured after 4 hrs by rotorod test; assay type: toxicity, organism-based; design: dose 300 mg/kg, route intraperitoneal; conditions: in vivo
Method in brief: (§4)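 Male CF-1 mice given ip suspension in 0.5% methylcellulose/water at 30, 100 and 300 mg/kg; MES, scPTZ (pentylenetetrazole 85 mg/kg sc, CD97 dose for clonic seizures ≥5 s) and rotarod (inability to hold balance 1 min in each of three trials) assessed at 0.5 and 4 h; value is minimum dose active in half or more animals.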

Mus musculus [20] = test: Neurotoxicity in ip dosed albino CF1 mouse assessed as minimum motor impairment in half or more animals measured after 0.5 hrs by rotorod test; assay type: toxicity, organism-based; conditions: in vivo; method in brief: as §4
Mus musculus [21] = test: Anticonvulsant activity in ip dosed albino CF1 mouse assessed as protection against subcutaneous pentylenetetrazole-induced convulsion in half or more animals measured after 4 hrs; assay type: functional; conditions: albino CF1, 4 h, read-out: MED; method in brief: as §4
Mus musculus [22] = test: Anticonvulsant activity in ip dosed albino CF1 mouse assessed as protection against subcutaneous pentylenetetrazole-induced convulsion in half or more animals measured after 0.5 hr; assay type: functional; conditions: albino CF1, 0.5 h, read-out: MED; method in brief: as §4
Mus musculus [23] = test: Anticonvulsant activity in ip dosed albino CF1 mouse assessed as protection against maximal electroshock-induced seizures in half or more animals measured after 0.5 hr; assay type: functional; conditions: read-out: MED; method in brief: as §4
Mus musculus [24] = test: Anticonvulsant activity in albino CF1 mouse assessed as protection against maximal electroshock-induced seizures at 300 mg/kg, ip measured after 4 hrs; assay type: functional, organism-based; design: dose 300 mg/kg; method in brief: as §4
Mus musculus [25] = test: Anticonvulsant activity in albino CF1 mouse assessed as assessed as protection against 6 Hz psychomotor seizure at 100 mg/kg, ip after 0.5 hr by minimal clonic seizure test; assay type: functional; conditions: route intraperitoneal; method in brief: as §2
Rattus norvegicus [26] = test: Neurotoxicity in po dosed albino Sprague-Dawley rat assessed as time to peak effect by rotorod test; assay type: toxicity, organism-based; conditions: in vivo
Rattus norvegicus [27] = test: Anticonvulsant activity against […] subcutaneous pentylenetetrazole-induced convulsion in po dosed albino Sprague-Dawley rat assessed as time to peak effect; assay type: functional
Rattus norvegicus [28] = test: Anticonvulsant activity against maximal electroshock-induced seizures in po dosed albino Sprague-Dawley rat assessed as time to peak effect; assay type: functional
Rattus norvegicus [29] = test: Protection index, ratio of TD50 for neurotoxicity in po dosed albino Sprague-Dawley rat by rotorod test to ED50 for anticonvulsant activity in po dosed albino Sprague-Dawley rat by MES test; assay type: functional
[30] = Neurotoxicity in po dosed albino Sprague-Dawley rat assessed as minimum motor impairment by rotorod test; assay type: toxicity, organism-based; conditions: in vivo
Rattus norvegicus [31] = test: Anticonvulsant activity in po dosed albino Sprague-Dawley rat assessed as protection against subcutaneous pentylenetetrazole-induced convulsion; assay type: functional
Mus musculus [32] = test: Neurotoxicity in ip dosed albino CF1 mouse assessed as minimum motor impairment in half or more animals measured after 4 hrs by rotorod test; assay type: toxicity, organism-based; conditions: in vivo; method in brief: as §4
Mus musculus [33] = test: Anticonvulsant activity in albino CF1 mouse assessed as protection against subcutaneous pentylenetetrazole-induced convulsion at 300 mg/kg, ip measured after 4 hrs; assay type: functional, organism-based; design: dose 300 mg/kg; method in brief: as §4
Mus musculus [34] = test: Anticonvulsant activity in albino CF1 mouse assessed as protection against subcutaneous pentylenetetrazole-induced convulsion at 300 mg/kg, ip measured after 0.5 hrs; assay type: functional, organism-based; design: dose 300 mg/kg; method in brief: as §4
Mus musculus [35] = test: Anticonvulsant activity in ip dosed albino CF1 mouse assessed as protection against maximal electroshock-induced seizures in half or more animals measured after 4 hrs; assay type: functional; conditions: read-out: MED; method in brief: as §4

T1 sequence (P08684 whole entry): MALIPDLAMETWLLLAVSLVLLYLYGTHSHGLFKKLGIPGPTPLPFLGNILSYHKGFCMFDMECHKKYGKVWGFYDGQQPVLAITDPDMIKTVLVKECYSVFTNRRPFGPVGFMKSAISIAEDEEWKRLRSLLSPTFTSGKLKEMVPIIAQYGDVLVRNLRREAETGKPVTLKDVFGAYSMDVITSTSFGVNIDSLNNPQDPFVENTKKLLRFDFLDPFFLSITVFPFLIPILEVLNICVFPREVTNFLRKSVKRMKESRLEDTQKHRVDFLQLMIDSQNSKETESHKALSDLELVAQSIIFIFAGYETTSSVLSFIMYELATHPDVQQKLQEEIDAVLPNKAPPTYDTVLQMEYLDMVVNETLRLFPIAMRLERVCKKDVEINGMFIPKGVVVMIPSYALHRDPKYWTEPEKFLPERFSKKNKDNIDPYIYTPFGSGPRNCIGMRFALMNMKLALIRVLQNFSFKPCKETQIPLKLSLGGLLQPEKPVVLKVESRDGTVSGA

With `O=C1CC(c2ccccc2)C(=O)N1CN1CCOCC1` (racemic) the “inhibition (INH)” value (Cytochrome P450 3A4 [1]) was 17%, the “inhibition (INH)” value (Cytochrome P450 3A4 [2]) was 19% and the ED50 (Rattus norvegicus [3]) was 342 mg/kg. The Activity (Rattus norvegicus [4]) was “Active”, the TD50 [5] was 293 mg/kg and the “Ratio TD50/ED50” value (Mus musculus [6]) was 3.79. For the same compound, the Time (Mus musculus [7]) was 0.25 h, the ED50 (Mus musculus [8]) was 77.2 mg/kg and the Time (Mus musculus [9]) was 0.25 h. The Activity (Mus musculus [10]) was 0%, the Activity (Mus musculus [11]) was 0% and the Activity (Mus musculus [12]) was 25%. For the same compound, the Activity (Mus musculus [13]) was 75%, the Activity (Rattus norvegicus [14]) was “inactive” and the Activity (Rattus norvegicus [15]) was “inactive”. The Activity (Rattus norvegicus [16]) was “inactive”, the Activity (Rattus norvegicus [17]) was “inactive” and the Activity (Rattus norvegicus [18]) was “inactive”. For the same compound, the Activity (Mus musculus [19]) was “Non-toxic”, the MED (Mus musculus [20]) was 300 mg/kg and the minimal effective dose (Mus musculus [21]) was 300 mg/kg. For the same compound, the minimal effective dose (Mus musculus [22]) was 300 mg/kg, the minimal effective dose (Mus musculus [23]) was 100 mg/kg and the Activity (Mus musculus [24]) was “inactive”. It also gave an Activity (Mus musculus [25]) of 0%.
Work on `O=C1NC(=O)C(c2ccccc2)(c2ccccc2)N1` [PHENYTOIN] yielded a Time (Rattus norvegicus [26]) of 1 h, a Time (Rattus norvegicus [27]) of 1 h and a Time (Rattus norvegicus [28]) of 1 h. The “Ratio TD50/ED50” value (Rattus norvegicus [29]) was >3.6, the TD50 [30] was > 100 mg/kg and the ED50 (Rattus norvegicus [31]) was > 500 mg/kg. It also gave an Activity (Rattus norvegicus [14]) of 75%, an Activity (Rattus norvegicus [15]) of 75% and an Activity (Rattus norvegicus [16]) of 75%. For the same compound, the Activity (Rattus norvegicus [17]) was 100%, the Activity (Rattus norvegicus [18]) was 25% and the MED (Mus musculus [32]) was 100 mg/kg. For the same compound, the MED (Mus musculus [20]) was 100 mg/kg, the Activity (Mus musculus [33]) was “inactive” and the Activity (Mus musculus [34]) was “inactive”. It also gave a minimal effective dose (Mus musculus [23]) of 30 mg/kg and a minimal effective dose (Mus musculus [35]) of 30 mg/kg.
